# Source: ChEMBL document CHEMBL1142354, “Synthesis and biological evaluation of (hetero)arylmethyloxy- and arylmethylamine-phenyl derivatives as potent P-glycoprotein modulating agents” (J Med Chem, 2008)
# Key:
# [1] = molecular target: T1, ATP-dependent translocase ABCB1 (Homo sapiens, UniProt P08183); assay: Activation of human P-glycoprotein ATPase in Caco-2 cells assessed as ATP depletion at 100 uM; assay type: cell-based; settings: caco-2, 100 µM
# [2] = molecular target: T1, ATP-dependent translocase ABCB1; assay: Inhibition of human P-glycoprotein mediated [3H]vinblastine transport in human Caco-2 cells; assay type: cell-based
# [3] = test system: Caco-2; assay: Ratio of permeability from basolateral to apical side over apical to basolateral side in human Caco-2 cells
# [4] = Cytotoxicity against human Adr cells assessed as LDH release upto 50 uM after 48 hrs; assay type: cell-based
# Summary of the method: (§1)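 MCF-7/Adr cells, which overexpress P-gp, were exposed in complete medium with or without test compound. LDH released into the medium was read with CytoTox-One substrate mix: 10 min at room temperature in the dark, then stop solution, fluorescence ex 560/em 590 nm. Cytotoxicity % is (treated LDH − medium background)/(total LDH of lysed untreated cells − background) × 100.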
# [5] = molecular target: T2, Broad substrate specificity ATP-binding cassette transporter ABCG2 (Homo sapiens, UniProt Q9UNQ0); assay: Inhibition of human BCRP pump mediated [3H]mitoxantrone transport in human Caco-2 cells; assay type: cell-based
# T2 sequence (Q9UNQ0 whole entry): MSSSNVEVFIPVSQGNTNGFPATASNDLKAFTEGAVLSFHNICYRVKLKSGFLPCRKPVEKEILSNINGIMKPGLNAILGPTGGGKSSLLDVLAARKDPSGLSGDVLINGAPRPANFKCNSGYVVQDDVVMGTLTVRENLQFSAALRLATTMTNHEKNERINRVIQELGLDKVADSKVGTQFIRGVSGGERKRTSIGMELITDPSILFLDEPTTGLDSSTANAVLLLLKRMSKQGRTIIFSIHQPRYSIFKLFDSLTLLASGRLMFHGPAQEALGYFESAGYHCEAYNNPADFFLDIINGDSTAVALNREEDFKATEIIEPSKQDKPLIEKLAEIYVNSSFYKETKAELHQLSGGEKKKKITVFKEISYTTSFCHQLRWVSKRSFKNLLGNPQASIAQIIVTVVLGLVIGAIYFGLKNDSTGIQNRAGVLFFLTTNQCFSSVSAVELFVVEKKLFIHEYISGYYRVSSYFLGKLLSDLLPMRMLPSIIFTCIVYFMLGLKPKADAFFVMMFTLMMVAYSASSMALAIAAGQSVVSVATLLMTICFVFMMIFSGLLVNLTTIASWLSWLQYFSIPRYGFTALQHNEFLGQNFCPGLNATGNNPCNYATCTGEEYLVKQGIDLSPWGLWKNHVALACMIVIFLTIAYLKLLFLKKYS
# Summary of the method: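 Caco-2 cells were grown 21 days on multiscreen filters at 10 000 cells/well, and monolayers were used at TEER >800 Ω×cm². 20 nM [³H]-mitoxantrone was added basolaterally with or without compound (0.20–400 µM) for 120 min at 37 °C, and apical appearance was scintillation-counted. Percent inhibition at each concentration gave EC50; three independent determinations, triplicate samples.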
# [6] = test system: MCF7; assay: Cytotoxicity against human MCF7 cells assessed as LDH release upto 50 uM after 48 hrs; assay type: cell-based; settings: mcf7, 48 h
# [7] = test system: MCF7; assay: Cytotoxicity against adriamycin-resistant human MCF7 cells assessed as LDH release at 1 uM after 48 hrs; assay type: cell-based; settings: mcf7, 48 h; summary of the method: as §1
# T1 sequence (P08183 whole entry): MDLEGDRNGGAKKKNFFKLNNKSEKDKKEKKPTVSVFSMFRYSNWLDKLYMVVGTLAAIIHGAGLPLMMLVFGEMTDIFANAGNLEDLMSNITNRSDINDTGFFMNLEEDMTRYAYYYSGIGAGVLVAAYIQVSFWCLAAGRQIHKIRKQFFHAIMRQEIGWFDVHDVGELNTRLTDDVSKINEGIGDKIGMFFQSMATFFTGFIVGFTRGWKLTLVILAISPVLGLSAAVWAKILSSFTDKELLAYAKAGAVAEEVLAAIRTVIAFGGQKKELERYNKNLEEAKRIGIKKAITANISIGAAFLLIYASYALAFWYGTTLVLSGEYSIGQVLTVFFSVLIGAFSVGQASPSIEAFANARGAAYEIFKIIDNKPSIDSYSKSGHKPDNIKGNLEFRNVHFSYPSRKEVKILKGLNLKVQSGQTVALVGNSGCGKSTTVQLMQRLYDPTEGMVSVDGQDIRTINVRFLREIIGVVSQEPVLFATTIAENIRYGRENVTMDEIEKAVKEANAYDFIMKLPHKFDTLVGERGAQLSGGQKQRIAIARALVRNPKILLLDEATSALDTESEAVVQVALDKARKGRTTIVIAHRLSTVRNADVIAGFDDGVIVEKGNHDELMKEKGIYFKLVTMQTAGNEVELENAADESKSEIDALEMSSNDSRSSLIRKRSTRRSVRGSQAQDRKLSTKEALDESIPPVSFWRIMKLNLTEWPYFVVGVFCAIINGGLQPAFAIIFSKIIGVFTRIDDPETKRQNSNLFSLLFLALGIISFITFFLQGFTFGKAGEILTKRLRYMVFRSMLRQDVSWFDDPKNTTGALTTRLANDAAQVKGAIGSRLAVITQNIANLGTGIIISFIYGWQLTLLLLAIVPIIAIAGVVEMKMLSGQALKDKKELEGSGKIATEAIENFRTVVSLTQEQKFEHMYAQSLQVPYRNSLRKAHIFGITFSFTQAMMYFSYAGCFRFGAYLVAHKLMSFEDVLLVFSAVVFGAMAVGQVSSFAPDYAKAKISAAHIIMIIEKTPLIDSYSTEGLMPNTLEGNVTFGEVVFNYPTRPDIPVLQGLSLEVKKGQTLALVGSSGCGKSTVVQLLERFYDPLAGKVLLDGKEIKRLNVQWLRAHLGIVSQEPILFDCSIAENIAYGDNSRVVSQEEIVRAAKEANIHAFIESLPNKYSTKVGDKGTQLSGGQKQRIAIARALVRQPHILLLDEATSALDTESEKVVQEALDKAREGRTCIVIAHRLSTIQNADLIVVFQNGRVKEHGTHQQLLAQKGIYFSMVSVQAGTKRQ
Structure (SMILES),Activity [1],EC50 [2] [µM],Ratio [3],Activity [4],EC50 [5] [µM],Activity [6],Activity [7] [%]
COc1cccc(CCc2ccccc2OCc2ccccc2)c1,Not Active,,,,,,
c1ccc(CCc2ccccc2OCc2ccccc2)cc1,Active,> 1000,,,,,
c1ccc(CCc2ccccc2OCc2ccccn2)cc1,Not Active,,,,,,
COc1cccc(CCc2ccccc2OCc2cccnc2)c1,Active,> 1000,,,,,
c1ccc(CCc2ccccc2OCc2cccnc2)cc1,Active,,,,,,
COc1cccc(CCc2ccccc2OCc2cccc(OC)c2)c1,Not Active,,13,,,,
COc1cccc(CCc2ccccc2OCc2cccc(OC)c2OC)c1,Active,,,Not Active,120,Not Active,
COc1cccc(CCc2ccccc2NCc2cc(OC)cc(OC)c2)c1,Not Active,0.9,6.9,Not Active,,Not Active,
COc1cccc(CCc2ccccc2OCc2ccccc2OC)c1,Not Active,12,8.7,,,,
COc1cccc(CCc2ccccc2OCc2cc(OC)cc(OC)c2)c1,Not Active,2.5,6.7,,,,
COc1cc(COc2ccccc2CCc2ccccc2)cc(OC)c1,Not Active,1.6,5.7,,,,
c1ccc(CCc2ccccc2OCc2ccncc2)cc1,Active,18,1.3,,,,
COc1ccccc1COc1ccccc1CCc1ccccc1,Not Active,20,1.4,,,,
COc1cccc(CCc2ccccc2OCc2ccccn2)c1,Not Active,,,,,,
COc1cc2c(cc1OC)CN(CCc1ccc(NC(=O)c3cccc4c(=O)c5cccc(OC)c5[nH]c34)cc1)CC2,Not Active,,,,,,
COc1ccc(COc2ccccc2CCc2ccccc2)cc1,Not Active,3.1,5.1,,,,
COc1ccc(COc2ccccc2CCc2cccc(OC)c2)cc1,Not Active,5.2,7.6,,,,

# Second part, led by results:
Activity [1],EC50 [2] [µM],Ratio [3],Structure (SMILES),Activity [4],EC50 [5] [µM],Activity [6],Activity [7] [%]
Not Active,0.8,0.95,COc1cccc(COc2ccccc2CCc2ccccc2)c1OC,Not Active,75,Not Active,
Not Active,0.75,2.1,COc1ccc(COc2ccccc2CCc2ccccc2)cc1OC,10%,58,,
Not Active,0.18,5.6,COc1cccc(CCc2ccccc2NCc2ccc(OC)c(OC)c2)c1,Not Active,0.5,Not Active,
Not Active,0.085,5.5,COc1cccc(CCc2ccccc2NCc2cccc(OC)c2OC)c1,Not Active,1.5,Not Active,
Not Active,0.65,5.1,COc1cccc(CCc2ccccc2OCc2ccc(OC)c(OC)c2)c1,Not Active,150,Not Active,
Active,0.85,2.1,COc1cccc(CCc2ccccc2OCc2ccncc2)c1,,,,50
Not Active,0.48,2.9,COc1cccc(CCc2ccccc2NCc2cccc(OC)c2)c1,10%,7,,
